Results on four compounds are retold here after ChEMBL document CHEMBL3525985, “Regiospecificity and stereospecificity of human UDP-glucuronosyltransferases in the glucuronidation of estriol, 16-epiestriol, 17-epiestriol, and 13-epiestradiol” (Drug Metab Dispos, 2013).

What all share (assay type): ADME
For one data set, the system named is Liver microsome. Put plainly: Drug metabolism in human liver microsomes assessed as 16-epiestriol-16-glucuronide formation after 15 to 60 mins by Michaelis-Menten equation analysis in presence of UDPGA. An outline of the steps:
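Pooled human liver microsomes (30 donors), 0.5 or 10 µg, with alamethicin at 5% of total protein. Incubated with 50 mM phosphate pH 7.4, 10 mM MgCl₂, 5 mM UDPGA and 10% DMSO for 15–60 min at 37°C. Each glucuronide regioisomer quantified by HPLC, in triplicate, with substrate consumption at or below 10%.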
Background: Liver microsomes are a subcellular fraction often used to study metabolism.

Data set [1] is described as follows: Drug metabolism in human intestine microsomes assessed as 16-epiestriol-3-glucuronide formation after 15 to 60 mins by Michaelis-Menten equation analysis in presence of UDPGA. An outline of the steps: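 Pooled human intestine microsomes (6 donors), 0.5 or 10 µg, with alamethicin at 5% of total protein. Incubated with 50 mM phosphate pH 7.4, 10 mM MgCl₂, 5 mM UDPGA and 10% DMSO for 15–60 min at 37°C. Each glucuronide regioisomer quantified by HPLC, in triplicate, with substrate consumption at or below 10%.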

In data set [2] the target is T1, UDP-glucuronosyltransferase 2B7 (Homo sapiens, UniProt P16662).
T1 sequence (P16662 whole entry): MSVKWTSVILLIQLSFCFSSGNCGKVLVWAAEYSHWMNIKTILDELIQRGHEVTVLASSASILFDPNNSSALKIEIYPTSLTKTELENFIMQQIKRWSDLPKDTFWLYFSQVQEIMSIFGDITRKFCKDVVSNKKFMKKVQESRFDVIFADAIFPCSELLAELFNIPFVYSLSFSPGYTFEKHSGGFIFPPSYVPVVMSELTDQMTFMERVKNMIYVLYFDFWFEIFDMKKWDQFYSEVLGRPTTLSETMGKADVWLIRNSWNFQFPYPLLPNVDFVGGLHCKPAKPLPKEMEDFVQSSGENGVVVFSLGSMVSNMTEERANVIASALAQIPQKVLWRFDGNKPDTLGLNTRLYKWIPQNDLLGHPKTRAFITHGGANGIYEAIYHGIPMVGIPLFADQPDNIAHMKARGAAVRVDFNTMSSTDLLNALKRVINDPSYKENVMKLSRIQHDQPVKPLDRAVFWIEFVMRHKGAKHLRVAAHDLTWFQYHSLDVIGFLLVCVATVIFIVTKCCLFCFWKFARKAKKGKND
Nature of the data set: Drug metabolism assessed as recombinant human C-terminal His-tagged UGT2B7-mediated 13-epiestradiol-17-glucuronide formation at 200 uM after 15 to 60 mins by HPLC analysis in presence of UDPGA. As to conditions: recombinant enzyme. An outline of the steps:
(§1)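 Screening at a single substrate concentration of 200 μM, in triplicate. The reaction used 5 or 50 µg of UGT-enriched insect cell membranes in 50 mM phosphate pH 7.4 with 10 mM MgCl₂ and 5 mM UDPGA, 10% final DMSO. Incubation was 15–60 min at 37°C. Perchloric acid stopped the reaction and supernatants were analysed by HPLC. Controls lacked UDPGA. Rates were normalized to relative UGT expression level.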

Data set [3] has as its target T1, UDP-glucuronosyltransferase 2B7. Put plainly: Drug metabolism assessed as recombinant human C-terminal His-tagged UGT2B7-mediated 17-epiestriol-17-glucuronide formation at 200 uM after 15 to 60 mins by HPLC analysis in presence of UDPGA. To be noted: recombinant enzyme. An outline of the steps:
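Membranes (5 or 50 µg) from insect cells expressing His-tagged UGT2B7, with 200 µM aglycone in 50 mM phosphate pH 7.4, 10 mM MgCl₂, 5 mM UDPGA and 10% DMSO (final), 15–60 min at 37°C. Stopped with perchloric acid on ice, supernatant run on HPLC. Done in triplicate with no-UDPGA controls; rates normalized to relative UGT expression.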

For data set [4], the target named is T2, UDP-glucuronosyltransferase 2A1 (Homo sapiens, UniProt P0DTE4).
T2 sequence (P0DTE4 whole entry): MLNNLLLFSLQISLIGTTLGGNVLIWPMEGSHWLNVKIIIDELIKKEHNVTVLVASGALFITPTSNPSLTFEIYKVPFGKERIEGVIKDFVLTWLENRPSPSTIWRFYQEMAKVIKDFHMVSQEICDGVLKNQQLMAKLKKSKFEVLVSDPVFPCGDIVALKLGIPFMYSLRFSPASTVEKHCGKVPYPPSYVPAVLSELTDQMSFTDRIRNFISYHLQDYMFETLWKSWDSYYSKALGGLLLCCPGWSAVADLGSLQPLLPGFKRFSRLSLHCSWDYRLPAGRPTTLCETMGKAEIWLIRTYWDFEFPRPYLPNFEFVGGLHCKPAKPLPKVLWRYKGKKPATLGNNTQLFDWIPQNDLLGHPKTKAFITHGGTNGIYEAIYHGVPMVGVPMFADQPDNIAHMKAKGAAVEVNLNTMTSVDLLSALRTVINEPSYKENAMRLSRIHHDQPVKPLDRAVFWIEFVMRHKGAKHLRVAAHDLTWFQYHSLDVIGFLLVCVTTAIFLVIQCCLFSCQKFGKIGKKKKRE
Put plainly: Drug metabolism assessed as recombinant human C-terminal His-tagged UGT2A1-mediated 17-epiestriol-17-glucuronide formation at 200 uM after 15 to 60 mins by HPLC analysis in presence of UDPGA. As to conditions: recombinant enzyme. An outline of the steps:
as §1

Data set [5] concerns the target T2, UDP-glucuronosyltransferase 2A1. Nature of the data set: Drug metabolism assessed as recombinant human C-terminal His-tagged UGT2A1-mediated 17-epiestriol-16-glucuronide formation at 200 uM after 15 to 60 mins by HPLC analysis in presence of UDPGA. As to conditions: recombinant enzyme. An outline of the steps: as §1
Data set [6] deals with T3, UDP-glucuronosyltransferase 1A1 (Homo sapiens, UniProt P22309).
T3 sequence (P22309 whole entry): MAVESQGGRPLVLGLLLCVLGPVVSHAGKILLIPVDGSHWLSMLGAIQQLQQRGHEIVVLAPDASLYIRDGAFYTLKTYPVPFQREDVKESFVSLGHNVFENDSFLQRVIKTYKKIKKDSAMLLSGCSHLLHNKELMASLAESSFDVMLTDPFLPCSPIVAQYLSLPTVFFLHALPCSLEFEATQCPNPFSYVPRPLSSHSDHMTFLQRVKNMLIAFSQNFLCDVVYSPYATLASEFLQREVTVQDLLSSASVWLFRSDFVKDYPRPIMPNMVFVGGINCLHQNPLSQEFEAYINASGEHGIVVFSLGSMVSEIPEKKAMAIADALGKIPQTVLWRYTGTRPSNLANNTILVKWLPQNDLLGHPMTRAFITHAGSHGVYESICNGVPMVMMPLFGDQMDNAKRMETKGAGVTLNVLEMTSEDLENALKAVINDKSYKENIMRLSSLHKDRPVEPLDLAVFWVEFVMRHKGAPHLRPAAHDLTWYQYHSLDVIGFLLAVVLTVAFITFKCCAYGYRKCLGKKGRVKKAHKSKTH
Put plainly: Drug metabolism assessed as recombinant human C-terminal His-tagged UGT1A1-mediated 17-epiestriol-3-glucuronide formation at 200 uM after 15 to 60 mins by HPLC analysis in presence of UDPGA. As to conditions: recombinant enzyme. An outline of the steps: as §1

Data set [7] deals with T3, UDP-glucuronosyltransferase 1A1. Nature of the data set: Drug metabolism assessed as recombinant human C-terminal His-tagged UGT1A1-mediated estradiol-3-glucuronide formation at 200 uM after 15 to 60 mins by HPLC analysis in presence of UDPGA. As to conditions: recombinant enzyme. An outline of the steps: as §1

For `C[C@]12CC[C@@H]3c4ccc(O)cc4CC[C@H]3[C@@H]1C[C@H](O)[C@@H]2O` [EPIESTRIOL], the Michaelis-Menten constant (Km) with Liver microsome stood at 33 µM; in data set [1], 50 µM. The Vmax in the data set with Liver microsome was 8011 pmol/min/mg; in data set [1] it was 4111 pmol/min/mg.
Regarding `C[C@@]12CC[C@@H]3c4ccc(O)cc4CC[C@H]3[C@@H]1CC[C@@H]2O`, in data set [2], the Drug metabolism entry was “metabolite_detected”.
Take `C[C@]12CC[C@@H]3c4ccc(O)cc4CC[C@H]3[C@@H]1C[C@@H](O)[C@H]2O`: the Drug metabolism result in data set [3], in data set [4], in data set [5] and in data set [6] was “metabolite_detected” throughout.
With `C[C@]12CC[C@@H]3c4ccc(O)cc4CC[C@H]3[C@@H]1CC[C@@H]2O` [ESTRADIOL], the Drug metabolism entry in data set [7] is “metabolite_detected”.

Usually Km stands for the concentration of substrate that gives half-maximal velocity. What is called Vmax is the top rate of the reaction or transport when substrate is in excess.
